Reference: ChEMBL document CHEMBL4138188, “Eurycomalactone Inhibits Expression of Endothelial Adhesion Molecules at a Post-Transcriptional Level” (J Nat Prod, 2017)
Activity calls are given as the source filed them. No cut-off for these calls is given here.

Legend:
[1] = species on record: Homo sapiens; assay: Inhibition of NF-kappaB in HUVECtert assessed as reduction in TNFalpha-induced ICAM-1 mRNA expression level at 10 uM pretreated for 30 mins followed by TNFalpha stimulation measured after 4 hrs by qRT-PCR analysis
Summary of the method: (§1)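 HUVECtert (immortalised HUVEC, used to passage 15), 0.5 × 10^6 cells grown 48 h on gelatin-coated dishes. Preincubated 30 min with compound or 0.1% DMSO vehicle, then TNFα 10 ng/mL for 2 h (E-selectin) or 4 h (VCAM-1, ICAM-1). After RNA isolation and cDNA synthesis, mRNA was quantified by qRT-PCR using the 2−ΔΔCt method. Means ± SD, n = 3.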

[2] = species on record: Homo sapiens; assay: Inhibition of NF-kappaB in HUVECtert assessed as reduction in TNFalpha-induced VCAM-1 mRNA expression level at 10 uM pretreated for 30 mins followed by TNFalpha stimulation measured after 4 hrs by qRT-PCR analysis; summary of the method: as §1
[3] = species on record: Homo sapiens; assay: Inhibition of NF-kappaB in HUVECtert assessed as reduction in TNFalpha-induced E-selectin mRNA expression level at 10 uM pretreated for 30 mins followed by TNFalpha stimulation measured after 2 hrs by qRT-PCR analysis; summary of the method: as §1
[4] = species on record: Homo sapiens; assay: Inhibition of NF-kappaB in HUVECtert assessed as reduction in TNFalpha-induced E-selectin mRNA expression level at 35 uM pretreated for 30 mins followed by TNFalpha stimulation measured after 2 hrs by qRT-PCR analysis
[5] = species on record: Homo sapiens; assay: Inhibition of NF-kappaB in HUVECtert assessed as reduction in cyclin D1 mRNA expression level at 1 uM measured up to 240 mins by qRT-PCR analysis
Summary of the method: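 HUVECtert incubated without TNFα with 2 μM agent, 1 μM cycloheximide or 0.1% DMSO for 0.5−4 h; cyclin D1 mRNA by qRT-PCR, 2−ΔΔCt analysis.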

[6] = species on record: Homo sapiens; assay: Inhibition of de novo protein synthesis in HUVECtert at 1 to 35 uM after 30 mins by Click-iT OPP/Alexa fluor 488 picolyl azide reagent based flow cytometry; assay type: functional
Summary of the method: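 HUVECtert (1 × 10^6 cells in tubes) exposed 30 min to agent (2 or 5 μM; cycloheximide 1−35 μM) or vehicle, then 20 μM OPP 30 min; fixed, permeabilised, Alexa 488 click-labelled in Tris buffer pH 7.4; FL-1 flow cytometry relative to control; n = 3, one-way ANOVA/Dunnett.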

[7] = Inhibition of NF-kappaB in HUVECtert assessed as reduction in TNFalpha-induced VCAM-1 expression level pretreated for 30 mins followed by TNFalpha stimulation measured after 18 hrs by flow cytometry; set-up: species or system Homo sapiens
Summary of the method: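 FITC-antibody surface staining, flow cytometry; expression relative to TNFα-stimulated control. Parthenolide 10 μM as positive control; means ± SD, n = 3, one-way ANOVA/Dunnett versus vehicle.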

[8] = species on record: Homo sapiens; assay: Inhibition of de novo protein synthesis in HUVECtert at 1 to 35 uM after 30 mins by Click-iT OPP/Alexa fluor 488 picolyl azide reagent based confocal fluorescence microscopy; assay type: functional
Summary of the method: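 Cells on gelatin coverslips (24 h) exposed 30 min to agent (2 or 5 μM; cycloheximide 1, 3.5, 35 μM) or 0.1% DMSO, then 20 μM OPP for 30 min; formaldehyde fixation, Triton permeabilisation, Alexa 488 picolyl azide click reaction 30 min, nuclear counterstain; confocal imaging at 10×, constant gain and exposure.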

[9] = species on record: Homo sapiens; assay: Reduction in survivin level in HUVECtert at 1 uM by Western blot analysis; assay type: functional; settings: TDE = time-dependent effect
Summary of the method: (§2)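 HUVECtert treated with 1 μM cycloheximide, 2 μM agent, vehicle, or left untreated for a time course; cyclin D1 or survivin by Western blot, actin loading control; means ± SD of three blots, one-way ANOVA/Dunnett versus untreated.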

[10] = species on record: Homo sapiens; assay: Inhibition of NF-kappaB in HUVECtert assessed as reduction in TNFalpha-induced VCAM-1 mRNA expression level at 35 uM pretreated for 30 mins followed by TNFalpha stimulation measured after 4 hrs by qRT-PCR analysis
[11] = species on record: Homo sapiens; assay: Reduction in cyclin A level in HUVECtert at 1 uM after 8 hrs by Western blot analysis; assay type: functional
[12] = species on record: Homo sapiens; assay: Reduction in cyclin D1 level in HUVECtert at 1 uM by Western blot analysis; assay type: functional; settings: TDE = time-dependent effect; summary of the method: as §2
[13] = species on record: Homo sapiens; assay: Inhibition of NF-kappaB in HUVECtert assessed as reduction in TNFalpha-induced ICAM-1 mRNA expression level at 35 uM pretreated for 30 mins followed by TNFalpha stimulation measured after 4 hrs by qRT-PCR analysis
[14] = species on record: Homo sapiens; assay: Reduction in p53 level in HUVECtert at 1 uM after 8 hrs by Western blot analysis; assay type: functional

SMILES | inhibition [1] | inhibition [2] | inhibition [3] | inhibition [4] | inhibition [5] | inhibition [6] | IC50 [7] [nM] | inhibition [8] | Activity [9] | inhibition [10] | Activity [11] | Activity [12] | inhibition [13] | Activity [14]
C=C1C(=O)O[C@@H]2C3O[C@]3(C)CC/C=C(\C)CC[C@@H]12 (some centres undefined) | Active | Active | Active | – | – | – | – | – | – | – | – | – | – | –
C[C@@H]1C[C@@H]([C@H](O)CC2CC(=O)NC(=O)C2)C(=O)[C@@H](C)C1 [CYCLOHEXIMIDE] | – | – | – | inactive | inactive | Active | 300 | Active | Tde | Active | inactive | Tde | inactive | inactive
